Source: PubChem
In the library only some 3.5% were active in any assay of this set; here they are far more common.
Apaf1 inhib: inhibitors of human Apaf-1 apoptosome, primary screen, biochemical, DEVD-Rh110 fluorescence, uHTS | reconstituted apoptosome caspase-3 activity | inhibition, % at 20 µM | 330,000 compounds, 0.71% hits | AID 489030, 2010; active = inhibition of at least 40% at 20 µM;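 note: plate controls were DMSO wells for no effect and DEVD-CHO caspase inhibitor wells for full effect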
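detection = Rh110 fluorescence intensity | test system = biochemical Apaf-1 apoptosome reconstitution | also added = cytochrome c and DEVD-Rh110 substrate | schedule = 30 min plus 50 min, RT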
PAFAH1B3 FP inh: PAFAH1B3 enzyme inhibitors, primary screen, biochemical, fluorescence polarization, human; 340,000 compounds, 0.28% hits; inhibition, % at 3.39 µM; Platelet-activating factor acetylhydrolase IB subunit alpha1 (Homo sapiens), Q15102; recombinant PAFAH1B3, FP-rhodamine probe;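 active = inhibition above the screen-wide average of all tested compounds plus 3 SD, cut at about 25% in these data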;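 note: 0% = enzyme with DMSO only and 100% = wells lacking PAFAH1B3 protein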
PAFAH1B2 inh: PAFAH1B2 enzyme inhibitors, primary screen, biochemical, fluorescence polarization, human; Platelet-activating factor acetylhydrolase IB subunit alpha2 (Homo sapiens), P68402; recombinant PAFAH1B2, FP-rhodamine activity probe; inhibition, % at 3.39 µM; 340,000 compounds, 1.2% hits; AID 492953, 2010;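 active = inhibition above the mean of all tested compounds plus 3 SD, cut at about 24% in these data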;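 note: 0% = enzyme with DMSO and 100% = wells lacking PAFAH1B2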
pPAFAH FP inh: pPAFAH enzyme inhibitors, primary screen, biochemical, fluorescence polarization, human; Platelet-activating factor acetylhydrolase (Homo sapiens), Q13093; 330,000 compounds, 1.5% hits; AID 463082, 2010; recombinant pPAFAH, FP-rhodamine probe fluorescence polarization; inhibition, % at 3.39 µM;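 active = inhibition above the mean inhibition across the screen plus 3 SD, cut at about 25% in these data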;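 note: inhibitors block binding of the rhodamine activity-based probe so polarization drops; 0% = enzyme with DMSO and 100% = wells lacking pPAFAH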
Target sequence (Q13093 whole entry, looked up): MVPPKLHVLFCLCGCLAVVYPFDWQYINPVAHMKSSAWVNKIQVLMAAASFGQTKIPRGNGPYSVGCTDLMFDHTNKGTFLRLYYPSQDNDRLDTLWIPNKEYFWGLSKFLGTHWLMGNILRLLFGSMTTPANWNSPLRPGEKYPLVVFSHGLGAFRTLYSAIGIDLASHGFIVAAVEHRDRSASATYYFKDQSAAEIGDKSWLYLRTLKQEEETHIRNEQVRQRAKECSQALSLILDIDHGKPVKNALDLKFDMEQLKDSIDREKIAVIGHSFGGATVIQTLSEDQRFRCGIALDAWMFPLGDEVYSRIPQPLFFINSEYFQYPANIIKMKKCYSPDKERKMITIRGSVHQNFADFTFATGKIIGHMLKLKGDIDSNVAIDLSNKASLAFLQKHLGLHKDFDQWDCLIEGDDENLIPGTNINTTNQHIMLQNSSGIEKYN
PREPL inhibitor: PREPL enzyme inhibitors, primary screen, biochemical, fluorescence polarization. Prolyl endopeptidase-like (Homo sapiens), Q4J6C6. recombinant PREPL, fluorescence polarization activity-based probe. inhibition, % at 5.96 µM. 320,000 compounds, 0.68% hits. AID 2751, 2010; in the data active = inhibition above about 43%;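 note: 0% = enzyme with DMSO and 100% = wells lacking enzyme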
PAFAH2 inh: PAFAH2 enzyme inhibitors, primary screen, biochemical, fluorescence polarization, human. recombinant PAFAH2, FP-rhodamine activity probe. inhibition, % at 3.39 µM. 340,000 compounds, 0.99% hits. AID 492956, 2010;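 active = inhibition above the mean over all tested compounds plus 3 SD, cut at about 30% in these data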;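 note: inhibitors block probe labeling of enzyme so polarization drops; 0% = enzyme with DMSO and 100% = wells lacking PAFAH2 protein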
PAFAH2 FP conf: PAFAH2 enzyme inhibitors, confirmation, biochemical, fluorescence polarization, human; recombinant PAFAH2, FP-rhodamine activity probe; inhibition, % at 3.39 µM; shares compounds with PAFAH2 inh; 2,300 compounds, 65% hits;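 active = mean inhibition over three repeats above a set limit taken from the earlier primary screen, cut at about 30% in these data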;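 note: inhibitor blocks binding of rhodamine activity probe so polarization falls; 0% = enzyme with DMSO and 100% = wells lacking PAFAH2 protein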
* hit, by the source's call; · = no result shown.

SMILES	Apaf1 inhib	PAFAH1B3 FP inh	PAFAH1B2 inh	pPAFAH FP inh	PREPL inhibitor	PAFAH2 inh	PAFAH2 FP conf
Cc1ccc(NC(=O)COC(=O)CC2CC3CCC2C3)cc1S(=O)(=O)N1CCOCC1 (centres undefined)	15	3	5	11	-1	69*	65*
CSCCC(NC(=O)c1ccco1)C(=O)NCC(c1ccccc1)N(C)C (centres undefined)	38	4	6	-1	6	0	·
Cc1ccc(NC(=O)COC(=O)c2ccc(NC(=O)CC#N)cc2)cc1S(=O)(=O)N1CCOCC1	14	-28	-13	-9	0	57*	64*
COc1ccc(C(=O)OCC(=O)N2CCc3ccccc3C2)cc1OC	-12	5	6	5	-9	53*	45*
O=C(COc1coc(CN2CCN(c3ccccc3)CC2)cc1=O)Nc1ccc(F)cc1	-2	2	5	2	19	10	·
N/C(CC(=O)Nc1ccc(F)c(Cl)c1)=N\OC(=O)c1cccs1	0	-1	10	-4	-28	48*	36*
Cc1cccc(NC(=O)C2CCN(C(=O)[C@@H]3Cc4ccccc4CN3)CC2)c1	3	0	1	4	3	-7	·
N#CC1(NC(=O)COC(=O)c2cccc(-n3cnnn3)c2)CCCCC1	-1	5	7	0	-1	73*	72*
Cc1ccc(S(=O)(=O)N2CCN(CC(=O)N/N=C\c3cccnc3)CC2)cc1	-5	1	1	-1	2	-6	·
Cc1nc2c(C(=O)NCc3ccc4c(c3)OCO4)c[nH]n2c(=O)c1Cl	-1	13	4	21	-2	7	·
O=C1C(Cc2ccccc2)Nc2ncnc(N3CCc4ccccc4C3)c2N1Cc1ccc(Cl)cc1 (centres undefined)	33	-8	19	4	9	-8	·
O=C(COC(=O)/C=C/c1cccc(Cl)c1)NCCc1ccc(Cl)cc1Cl	6	8	1	8	-39	42*	44*
CCc1ccccc1SCc1noc(C(=O)NCC2CCCO2)c1C(=O)O (centres undefined)	1	6	16	1	1	40*	26
COc1cc(/C=C/C(=O)N2CCC=CC2=O)cc(OC)c1OC	-6	4	-3	5	0	1	·
CC(NC(=O)COC(=O)c1ccccc1Nc1ccccc1)c1ccccc1 (centres undefined)	24	3	-1	3	4	9	·
Cc1cccc(C)c1OCC(=O)Nc1ccc2c(c1)C(=O)NC2=O	8	0	-2	-8	-6	4	·
COc1ccccc1-n1c(C)c2c(OC)cccc(=O)c2c1C	26	5	4	13	24	39*	55*
CN(Cc1c(F)cccc1Cl)C(=O)CNC(=O)c1cccs1	4	0	7	0	3	14	·
COc1ccc(C(=O)OCC(=O)NC(C)(C)C)cc1[N+](=O)[O-]	-8	1	2	3	-5	39*	23
Cc1cc(C)cc(C(=O)OCC(=O)Nc2cccc(S(=O)(=O)NC3=NCCCCC3)c2)c1	7	-5	2	7	7	12	·
COCCN(C(=S)Nc1c(C)cccc1C)C(C)c1cccs1 (centres undefined)	-12	-2	1	2	3	51*	39*
COc1cccc(NC(=O)COC(=O)c2ccccc2F)c1	-26	7	-2	13	12	76*	70*
COc1ccc(NC(=O)c2ccc(Br)c(S(=O)(=O)N3CCOCC3)c2)cc1	9	8	4	-3	18	5	·
N#Cc1ccccc1NC(=O)COC(=O)c1c[nH]c2ccccc12	-5	-5	-4	·	·	69*	67*
CCOC(=O)c1ccccc1NC(=O)C1CCCO1 (centres undefined)	-1	3	-2	8	11	42*	1
SMILES	Apaf1 inhib	PAFAH1B3 FP inh	PAFAH1B2 inh	pPAFAH FP inh	PREPL inhibitor	PAFAH2 inh	PAFAH2 FP conf
CCOc1ncccc1C(=O)OCC(=O)Nc1ccc(C)c(S(=O)(=O)N(C)C)c1	12	-2	1	14	-1	80*	86*
N/C(Cc1ccc(Cl)cc1)=N\OC(=O)C1CCCCC1	4	11	3	1	3	40*	42*
CCC1CCCCN1C(=S)Nc1cccc(S(=O)(=O)N(C)C)c1 (centres undefined)	-1	3	0	1	0	3	·
O=C(COC(=O)/C=C/c1ccc(S(=O)(=O)N2CCOCC2)cc1)NC1CCCCCCC1	3	-3	-1	7	-12	53*	32*
O=C(NCCc1ccccc1)[C@@H]1CC=C[C@@H]2CCN(Cc3ccccc3)C(=O)[C@@H]21	6	7	-3	-2	-7	1	·
Cc1noc(C)c1NC(=O)N(C)C[C@H]1Oc2c(NS(=O)(=O)c3cn(C)cn3)cccc2C(=O)N([C@H](C)CO)C[C@@H]1C	0	-1	-4	-3	10	2	·
CN(C(=O)CSc1n[nH]c(N)n1)C1CCCCC1	1	11	0	0	19	-5	·
O=C1CCC/C=C\C[C@@H](CC(=O)N(CCO)Cc2ccccc2)C(=O)N[C@H](c2ccccc2)CO1	-3	7	7	9	5	66*	56*
CNS(=O)(=O)c1cccc(C(=O)OCC(=O)NC2CCCC(C)C2C)c1 (centres undefined)	-5	1	16	4	20	63*	49*
CC(=O)c1cccc(S(=O)(=O)N2CCn3cccc3C2C)c1 (centres undefined)	10	0	2	6	13	3	·
N#CC1(NC(=O)COC(=O)c2ccccc2[N+](=O)[O-])CCCCC1	-12	4	2	10	-2	69*	74*
COc1cc(/C=C/C(=O)OCC(=O)N(C)Cc2ccccc2)ccc1O	-2	1	3	5	1	33*	19
CCC(=O)Nc1cc(C(=O)OCC(=O)c2ccccc2Cl)ccc1C	6	5	10	-2	-2	42*	32*
CCOc1ccc2c3c(c(=O)oc2c1OCC)CCCC3	4	5	5	5	9	13	·
